Only some compounds are listed: those with a hit (about 1.7% of all), similar ones and a draw of the others.
Arrestin-AP2 inh: blocks beta-arrestin peptide binding to AP2 adaptin | AID 504490 | inhibition, % at 10 µM | FITC-arrestin peptide / GST-AP2 beads, flow cytometry; AP2 beta2 appendage carries R879A mutation | hit rate 0.31% among 340,000;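 active means inhibition above a set limit, near 3 SD of compounds lacking own fluorescence, cut at about 54% in these data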
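System: GST-AP2 R879A glutathione beads. Medium: PBS with 0.05% Tween 20 and 0.1% BSA. Also added: FITC-arrestin peptide, 50 nM. Incubation: 12 min plus 1 h, RT. Measured by: high-throughput flow cytometry of beads, ex 488, em 535 nm. Evaluation: percent drop in bead-associated FITC signal.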
Neddylation inh: blocks human cullin neddylation. TR-FRET cullin neddylation, biochemical. hit rate 0.58% among 360,000. P61081+Q13564. inhibition, % at 25 µM; in the data active means inhibition above about 36%
Target sequence (P61081 whole entry, looked up): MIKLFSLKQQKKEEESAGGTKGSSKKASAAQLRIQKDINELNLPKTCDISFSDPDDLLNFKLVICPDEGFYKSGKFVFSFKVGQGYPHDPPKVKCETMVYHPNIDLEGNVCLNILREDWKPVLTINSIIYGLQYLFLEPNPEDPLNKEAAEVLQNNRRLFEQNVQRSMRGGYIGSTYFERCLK
Target sequence (Q13564 whole entry, looked up): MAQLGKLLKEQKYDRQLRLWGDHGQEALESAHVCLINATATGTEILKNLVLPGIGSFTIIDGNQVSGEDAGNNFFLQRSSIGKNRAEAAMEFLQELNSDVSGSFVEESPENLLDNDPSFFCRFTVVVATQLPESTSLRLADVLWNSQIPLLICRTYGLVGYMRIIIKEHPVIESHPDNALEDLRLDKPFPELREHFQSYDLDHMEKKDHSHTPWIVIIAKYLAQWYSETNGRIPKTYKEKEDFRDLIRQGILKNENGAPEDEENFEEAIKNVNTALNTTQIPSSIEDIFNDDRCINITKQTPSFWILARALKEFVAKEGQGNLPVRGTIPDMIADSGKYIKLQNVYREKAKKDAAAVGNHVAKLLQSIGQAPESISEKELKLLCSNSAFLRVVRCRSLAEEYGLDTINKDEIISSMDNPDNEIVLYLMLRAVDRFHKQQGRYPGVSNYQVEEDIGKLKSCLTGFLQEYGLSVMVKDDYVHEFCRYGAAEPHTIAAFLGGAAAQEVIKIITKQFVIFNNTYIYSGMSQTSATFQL
Pemphigus Ab inh: human desmoglein-3 autoantibody binding inhibition; binding (percent of control), % at 10 µM; DSG3-coupled beads, scFv-anti-DSG3-GFP binding, flow cytometry; stronger effect = lower value; AID 588358; hit rate 0.48% among 310,000; P32926;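 active means binding more than 3 SD below its plate's average and above zero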;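 further: hits lower antibody fragment binding to DSG3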
Efflux pump mplx: inhibitors of Candida antifungal efflux pumps expressed in yeast; inhibition, % at 10 µM; hit rate 0.44% among 330,000; S. cerevisiae Candida pump triplex, Nile Red efflux;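 active means plate passing quality check with inhibition over a set limit, or well fluorescence over plate mean plus 4 SD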;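 further: Nile Red retained in pooled yeast measured as flow cytometry median fluorescence; higher means more Nile Red kept so more efflux inhibition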
Cmpd fluor yeast: counter-screen for efflux pump inhibitors: compound fluorescence. shares compounds with Efflux pump mplx. S. cerevisiae AD/pABC3, flow cytometry. fluorescence ratio to DMSO, % at 10 µM. hit rate 4% among 1,700;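 active means fluorescence ratio to DMSO above its plate's cutoff, the plate mean ratio plus 5 SD, cut at about 210% in these data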;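 further: unstained yeast with no Nile Red so the signal is compound autofluorescence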
Mdr1 pump inh: blocks the Candida albicans Mdr1 efflux pump in yeast; hit rate 1% among 1,700; inhibition, % at 10 µM; S. cerevisiae AD/CaMDR1, Nile Red efflux, flow cytometry; shares compounds with Efflux pump mplx; in the data active means inhibition above about 26%;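 further: higher means more Nile Red retained so more efflux inhibition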
Cdr2 pump inh: inhibitors of Candida albicans Cdr2 efflux pump | shares compounds with Efflux pump mplx | S. cerevisiae AD/CaCDR2, Nile Red retention, flow cytometry | Nile Red retention ratio vs DMSO, % at 10 µM | hit rate 4% among 1,700 | AID 588520; in the data active means Nile Red retention ratio vs DMSO above about 190%;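 further: higher ratio means more blocking of Cdr2 efflux of the dye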
CaCdr1 efflux inh: inhibitors of Candida albicans Cdr1 efflux pump | shares compounds with Efflux pump mplx | S. cerevisiae AD/CaCDR1, Nile Red efflux, flow cytometry | inhibition, % at 10 µM | hit rate 1% among 1,700 | AID 588522;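 active means inhibition above the screen-wide mean plus twice its standard deviation, cut at about 32% in these data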
Of the large screens only hits and unclear results are named; the others gave an inactive call (follow-up assays come after a bar, where shown).

N/C(=N\OC(=O)Cc1ccccc1)c1ccccc1Cl	none | Cmpd fluor yeast inactive | Mdr1 pump inh inactive | Cdr2 pump inh inactive | CaCdr1 efflux inh inactive
O=C(/C=C/[C@H]1O[C@@H](n2cnc3c(NC(=O)c4ccccc4)ncnc32)[C@H](O)[C@@H]1O)NCCCN1CCCC1=O	none (no result: Arrestin-AP2 inh, Pemphigus Ab inh, Efflux pump mplx)
CCCOC(=O)c1ccc(NC(=O)C2C3CCC(C3)C2C(=O)O)cc1 (centres undefined)	Efflux pump mplx 15 (no result: Pemphigus Ab inh) | Cmpd fluor yeast inactive | Mdr1 pump inh inactive | Cdr2 pump inh inactive | CaCdr1 efflux inh inactive
O=C(c1ccccc1)C1Oc2ccccc2C2CC(c3cccs3)=NN12 (centres undefined)	Efflux pump mplx 1.5 | Cmpd fluor yeast inactive | Mdr1 pump inh inactive | Cdr2 pump inh inactive | CaCdr1 efflux inh inactive
COc1ccc(-c2sc3cc4c(cc3c2-c2ccc(OCCN3CCCCC3)cc2)OCO4)cc1	none | Cmpd fluor yeast inactive | Mdr1 pump inh inactive | Cdr2 pump inh inactive | CaCdr1 efflux inh inactive
CN(c1ccc(OCC(=O)Nc2nc(-c3ccccc3)cs2)cc1)S(=O)(=O)c1ccc(F)cc1	none
CCOC(=O)Nc1ccc(N2CCOCC2)c(S(=O)(=O)Nc2ccc(Cl)cc2)c1	none (no result: Arrestin-AP2 inh, Pemphigus Ab inh)
N#C/C(=C/c1ccco1)c1nc2ccccc2s1	none | Cmpd fluor yeast inactive | Mdr1 pump inh inactive | Cdr2 pump inh inactive | CaCdr1 efflux inh inactive
CCCSc1nnc(NC(=O)Nc2ccccc2)s1	Efflux pump mplx 15 | Cmpd fluor yeast inactive | Mdr1 pump inh inactive | Cdr2 pump inh inactive | CaCdr1 efflux inh inactive
C[C@@H]1O[C@@H](OCCC(=O)O)[C@H](O)C[C@H]1O	none
CCCCc1ccc(-c2csc(/C(C#N)=C/c3ccc(C)o3)n2)cc1	none (no result: Pemphigus Ab inh)
O=C1CCCC(=O)C1=C1SCCCS1	Efflux pump mplx 6.5 | Cmpd fluor yeast inactive | Mdr1 pump inh inactive | Cdr2 pump inh inactive | CaCdr1 efflux inh inactive
NC1=NC[C@H](Cc2ccc(O)cc2)N1CC1CCCCC1	none | Cmpd fluor yeast inactive | Mdr1 pump inh inactive | Cdr2 pump inh inactive | CaCdr1 efflux inh inactive
Cc1cccc(C(=O)Nc2nnc(SCC(=O)Nc3ccc4c(c3)oc3ccccc34)s2)c1	Efflux pump mplx 4.2 | Cmpd fluor yeast inactive | Mdr1 pump inh inactive | Cdr2 pump inh inactive | CaCdr1 efflux inh inactive
O=C(COc1ccc(Cl)cc1Cl)NNC(=S)Nc1ccc(F)cc1	none
COc1cc(OC)cc(C(=O)c2c(C)c(C#N)c3ccccn23)c1	none (no result: Efflux pump mplx)
Cc1ccc(-n2c(-c3ccc(Br)cc3)c[n+]3c2CCc2ccc4cccnc4c2-3)cc1	Efflux pump mplx 1.1 | Cmpd fluor yeast inactive | Mdr1 pump inh inactive | Cdr2 pump inh active | CaCdr1 efflux inh inactive
O=C(Nc1ccccc1C(=O)O)c1cccc(NC(=O)c2ccc(Br)o2)c1	none
CCC(Sc1nc2ccccc2[nH]1)C(=O)Nc1ccc(NC(C)=O)cc1 (centres undefined)	Efflux pump mplx 0.7 | Cmpd fluor yeast inactive | Mdr1 pump inh inactive | Cdr2 pump inh inactive | CaCdr1 efflux inh inactive
CCCCCCCN1CCC(=O)N([C@H](CO)CC(C)C)CC1	none
C[C@H](CO)N1C[C@H](C)[C@@H](CN(C)Cc2ccc(-c3ccccc3)cc2)Oc2c(NC(=O)Nc3ccc(C(F)(F)F)cc3)cccc2C1=O	none | Cmpd fluor yeast inactive | Mdr1 pump inh inactive | Cdr2 pump inh inactive | CaCdr1 efflux inh inactive
CC1C=CCC2C(=O)N(c3cc(Cl)ccc3O)C(=O)C12 (centres undefined)	none
O=C(Nc1ccccc1C(=O)O)c1ccc(NC(=O)c2ccc(Br)o2)cc1	none | Cmpd fluor yeast inactive | Mdr1 pump inh inactive | Cdr2 pump inh inactive | CaCdr1 efflux inh inactive
COc1ccccc1N(C)S(=O)(=O)c1ccc(Cl)c(C(=O)NNC(=O)c2ccccc2O)c1	none
COC(=O)c1ccccc1NC1OC(=O)c2ccccc21 (centres undefined)	Efflux pump mplx 91 | Cmpd fluor yeast inactive | Mdr1 pump inh inactive | Cdr2 pump inh inactive | CaCdr1 efflux inh inactive
Cc1nc2ccc(NC(=O)Cc3ccc4c(c3)OCCO4)cc2s1	Efflux pump mplx 8.2 | Cmpd fluor yeast inactive | Mdr1 pump inh inactive | Cdr2 pump inh inactive | CaCdr1 efflux inh inactive
CCC1CCCCN1CCCNC(=O)CN1C(=O)COc2ccc(S(=O)(=O)N3CCOCC3)cc21 (centres undefined)	Efflux pump mplx 43 | Cmpd fluor yeast inactive | Mdr1 pump inh inactive | Cdr2 pump inh inactive | CaCdr1 efflux inh inactive
O=C1c2ccc3c4c(ccc(c24)C(=O)N1c1ccc2ccccc2c1)CC3	none
